The results in this text go back to ChEMBL document CHEMBL1938243, “Identification of novel, exosite-binding matrix metalloproteinase-13 inhibitor scaffolds” (Bioorg Med Chem Lett, 2011).

Activity calls are given as the source filed them. The calls are words filed in the database; no cut-off is given here.

Test [1] addresses T1, Collagenase 3 (Homo sapiens, UniProt P45452). The experiment in a line: Inhibition of human full length recombinant MMP13 using triple-helical fTHP-15 as substrate at 40 uM after 4 hrs by FRET assay. Summed up: (§1)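 Inhibitors tested at 40 μM in a FRET assay with the triple-helical peptide substrate fTHP-15 (exosite-engaging), read as percent inhibition of enzyme activity. Enzyme levels: MMP-1 4 nM; MMP-2, MMP-9 and MMP-14 10 nM each; MMP-8 2 nM; MMP-13 2.3 nM.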

Test [2] has as its target T2, Neutrophil collagenase (Homo sapiens, UniProt P22894). The experiment in a line: Inhibition of MMP8 expressed in CHO-K1 cells using triple-helical fTHP-15 as substrate at 40 uM after 4 hrs by FRET assay. The gist of the method:
as §1
Target sequence in this assay (P22894 101-467 limits assumed): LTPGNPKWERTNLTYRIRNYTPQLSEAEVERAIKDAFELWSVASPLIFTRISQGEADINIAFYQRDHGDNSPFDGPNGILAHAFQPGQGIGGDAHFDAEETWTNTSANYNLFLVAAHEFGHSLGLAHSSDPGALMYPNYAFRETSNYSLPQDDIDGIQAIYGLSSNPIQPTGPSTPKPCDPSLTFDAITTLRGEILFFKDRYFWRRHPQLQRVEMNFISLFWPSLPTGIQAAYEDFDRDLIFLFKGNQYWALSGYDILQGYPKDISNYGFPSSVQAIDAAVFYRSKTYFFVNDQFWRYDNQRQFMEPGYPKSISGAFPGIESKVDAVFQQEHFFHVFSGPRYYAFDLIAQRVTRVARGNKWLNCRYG

The target of test [3] is T2, Neutrophil collagenase. Put plainly: Inhibition of MMP8 expressed in CHO-K1 cells using triple-helical fTHP-15 as substrate after 4 hrs by FRET assay. In kind it is cell-based.
Target sequence in this assay (P22894 whole entry): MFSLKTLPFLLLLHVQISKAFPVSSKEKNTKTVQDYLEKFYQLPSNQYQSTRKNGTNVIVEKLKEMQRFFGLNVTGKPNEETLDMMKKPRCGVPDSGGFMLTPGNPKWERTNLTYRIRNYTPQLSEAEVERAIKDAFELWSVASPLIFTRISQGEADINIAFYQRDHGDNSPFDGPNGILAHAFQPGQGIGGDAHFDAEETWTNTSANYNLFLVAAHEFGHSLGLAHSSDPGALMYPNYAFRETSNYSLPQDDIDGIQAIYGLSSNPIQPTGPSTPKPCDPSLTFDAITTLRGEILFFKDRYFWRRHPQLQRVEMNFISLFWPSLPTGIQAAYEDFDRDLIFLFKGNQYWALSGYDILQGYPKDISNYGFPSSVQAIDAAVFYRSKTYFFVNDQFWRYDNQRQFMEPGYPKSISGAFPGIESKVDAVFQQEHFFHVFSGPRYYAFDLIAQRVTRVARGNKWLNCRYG
In a further test the target is T3, Interstitial collagenase (Homo sapiens, UniProt P03956).
T3 sequence (P03956 whole entry): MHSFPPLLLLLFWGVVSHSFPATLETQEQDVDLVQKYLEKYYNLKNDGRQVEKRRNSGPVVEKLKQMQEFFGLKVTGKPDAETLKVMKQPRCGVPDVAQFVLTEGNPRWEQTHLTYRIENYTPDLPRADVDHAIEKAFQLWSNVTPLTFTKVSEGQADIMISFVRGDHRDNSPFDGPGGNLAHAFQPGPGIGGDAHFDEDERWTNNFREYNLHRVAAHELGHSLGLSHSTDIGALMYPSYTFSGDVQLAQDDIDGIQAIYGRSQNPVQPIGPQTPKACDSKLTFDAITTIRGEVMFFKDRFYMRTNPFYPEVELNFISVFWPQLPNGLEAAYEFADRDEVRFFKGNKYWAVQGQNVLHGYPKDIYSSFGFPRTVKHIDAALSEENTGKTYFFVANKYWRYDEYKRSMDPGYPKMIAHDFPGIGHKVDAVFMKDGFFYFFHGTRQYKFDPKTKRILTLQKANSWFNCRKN
Put plainly: Inhibition of MMP1 expressed in Escherichia coli using triple-helical fTHP-15 as substrate after 4 hrs by FRET assay.

Test [4] concerns the target T1, Collagenase 3. Put plainly: Noncompetitive inhibition of human full length recombinant MMP13 using triple-helical fTHP-15 as substrate by Lineweaver-Burk plot analysis. The gist of the method: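 Single-inhibitor kinetic assay of MMP-13 hydrolysis of the FRET triple-helical peptide fTHP-15, which engages protease exosites. Run to obtain the inhibition constant (Ki) and the inhibition modality, following previously described methods.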

The target in test [5] is T4, Interstitial collagenase (Homo sapiens) (UniProt P03956).
T4 sequence (whole entry): T3 sequence (P03956 whole entry)
Put plainly: Inhibition of MMP1 expressed in Escherichia coli using triple-helical fTHP-15 as substrate at 40 uM after 4 hrs by FRET assay. Summed up:
as §1

Test [6] deals with Stromelysin-1 (Homo sapiens) (UniProt P08254). Put plainly: Inhibition of MMP3 expressed in Escherichia coli assessed as residual activity using Knight SSP as substrate at 100 uM after 1.5 to 4 hrs by spectrofluorometric analysis relative to control.
For test [7], the target named is Disintegrin and metalloproteinase domain-containing protein 17 (Homo sapiens) (UniProt P78536). Put plainly: Inhibition of TACE at 40 uM.
Test [8] deals with T5, Matrix metalloproteinase-20 (Homo sapiens) (UniProt O60882).
T5 sequence (whole entry): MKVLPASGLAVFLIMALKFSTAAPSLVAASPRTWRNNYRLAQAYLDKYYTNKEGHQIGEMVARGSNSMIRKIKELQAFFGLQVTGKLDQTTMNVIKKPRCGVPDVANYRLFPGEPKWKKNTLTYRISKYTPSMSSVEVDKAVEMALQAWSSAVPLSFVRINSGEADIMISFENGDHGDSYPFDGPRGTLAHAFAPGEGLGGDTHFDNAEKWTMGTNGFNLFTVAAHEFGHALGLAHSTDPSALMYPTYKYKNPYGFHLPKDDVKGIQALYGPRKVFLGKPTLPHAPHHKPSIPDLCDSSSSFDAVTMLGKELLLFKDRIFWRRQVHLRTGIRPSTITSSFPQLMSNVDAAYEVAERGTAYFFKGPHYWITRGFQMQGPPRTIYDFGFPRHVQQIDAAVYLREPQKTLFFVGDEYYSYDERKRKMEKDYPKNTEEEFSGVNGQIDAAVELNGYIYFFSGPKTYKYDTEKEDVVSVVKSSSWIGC
Put plainly: Inhibition of MMP20 assessed as residual activity using Knight SSP as substrate at 100 uM after 1.5 to 4 hrs by spectrofluorometric analysis relative to control.

Test [9] deals with T1, Collagenase 3. Put plainly: Inhibition of human full length recombinant MMP13 assessed as residual activity using Knight SSP as substrate at 100 uM after 1.5 to 4 hrs by spectrofluorometric analysis relative to control.
Test [10] deals with 72 kDa type IV collagenase (Homo sapiens) (UniProt P08253). The experiment in a line: Inhibition of human MMP2 using triple-helical fTHP-15 as substrate at 40 uM after 4 hrs by FRET assay. Summed up:
as §1

Test [11] has as its target Macrophage metalloelastase (Homo sapiens) (UniProt P39900). Put plainly: Inhibition of MMP12 assessed as residual activity using Knight SSP as substrate at 100 uM after 1.5 to 4 hrs by spectrofluorometric analysis relative to control.
Test [12] concerns the target Matrix metalloproteinase-14 (Homo sapiens) (UniProt P50281). Put plainly: Inhibition of MMP14 using triple-helical fTHP-15 as substrate at 40 uM after 4 hrs by FRET assay. Summed up: as §1
Test [13] has the same target. The experiment in a line: Inhibition of MMP14 assessed as residual activity using Knight SSP as substrate at 100 uM after 1.5 to 4 hrs by spectrofluorometric analysis relative to control.
In test [14] the target is T4, Interstitial collagenase (Homo sapiens). The experiment in a line: Inhibition of MMP1 expressed in Escherichia coli assessed as residual activity using Knight SSP as substrate at 100 uM after 1.5 to 4 hrs by spectrofluorometric analysis relative to control.
Test [15] has as its target 72 kDa type IV collagenase (Homo sapiens) (UniProt P08253). Put plainly: Inhibition of human MMP2 assessed as residual activity using Knight SSP as substrate at 100 uM after 1.5 to 4 hrs by spectrofluorometric analysis relative to control.
The target of test [16] is T2, Neutrophil collagenase. Put plainly: Inhibition of MMP8 expressed in CHO-K1 cells assessed as residual activity using Knight SSP as substrate at 100 uM after 1.5 to 4 hrs by spectrofluorometric analysis relative to control. It is filed as cell-based.
Target sequence in this assay (P22894 101-467 limits assumed): as the sequence (P22894 101-467 limits assumed) above
In test [17] the target is Matrix metalloproteinase-9 (Homo sapiens) (UniProt P14780). The experiment in a line: Inhibition of recombinant MMP9 using triple-helical fTHP-15 as substrate at 40 uM after 4 hrs by FRET assay. The gist of the method:
as §1

Stromelysin-1 (Homo sapiens), sequence (P08254 100-477 limits assumed): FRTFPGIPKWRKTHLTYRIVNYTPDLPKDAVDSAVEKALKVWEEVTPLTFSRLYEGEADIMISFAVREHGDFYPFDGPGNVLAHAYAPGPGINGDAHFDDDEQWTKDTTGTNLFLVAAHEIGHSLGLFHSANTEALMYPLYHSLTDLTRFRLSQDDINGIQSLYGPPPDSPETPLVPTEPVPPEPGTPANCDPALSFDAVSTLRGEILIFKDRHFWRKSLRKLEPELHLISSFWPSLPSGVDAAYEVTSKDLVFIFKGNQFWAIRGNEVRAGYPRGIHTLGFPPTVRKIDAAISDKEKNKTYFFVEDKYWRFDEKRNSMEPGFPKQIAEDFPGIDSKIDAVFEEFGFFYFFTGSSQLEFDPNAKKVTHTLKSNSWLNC
Matrix metalloproteinase-9 (Homo sapiens), sequence (P14780 whole entry): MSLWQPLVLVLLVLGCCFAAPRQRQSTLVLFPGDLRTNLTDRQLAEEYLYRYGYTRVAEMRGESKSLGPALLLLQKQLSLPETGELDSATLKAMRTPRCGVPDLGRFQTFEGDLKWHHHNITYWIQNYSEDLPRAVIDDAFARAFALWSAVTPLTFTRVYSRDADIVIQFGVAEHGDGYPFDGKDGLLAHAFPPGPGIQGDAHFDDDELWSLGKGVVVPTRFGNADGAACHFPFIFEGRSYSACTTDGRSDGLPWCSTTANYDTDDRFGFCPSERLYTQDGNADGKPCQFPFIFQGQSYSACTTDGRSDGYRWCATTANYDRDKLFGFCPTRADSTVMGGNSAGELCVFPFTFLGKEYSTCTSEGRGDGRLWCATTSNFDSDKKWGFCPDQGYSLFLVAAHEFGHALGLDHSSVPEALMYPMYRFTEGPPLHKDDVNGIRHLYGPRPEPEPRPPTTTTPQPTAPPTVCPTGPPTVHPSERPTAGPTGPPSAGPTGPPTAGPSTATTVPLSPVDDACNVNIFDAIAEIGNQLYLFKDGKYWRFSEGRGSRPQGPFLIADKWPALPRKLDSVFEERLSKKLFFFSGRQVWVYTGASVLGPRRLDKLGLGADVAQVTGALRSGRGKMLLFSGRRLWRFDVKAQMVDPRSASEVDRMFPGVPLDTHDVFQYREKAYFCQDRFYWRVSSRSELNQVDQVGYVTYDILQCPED
Disintegrin and metalloproteinase domain-containing protein 17 (Homo sapiens), sequence (P78536 whole entry, the tested form may be a part): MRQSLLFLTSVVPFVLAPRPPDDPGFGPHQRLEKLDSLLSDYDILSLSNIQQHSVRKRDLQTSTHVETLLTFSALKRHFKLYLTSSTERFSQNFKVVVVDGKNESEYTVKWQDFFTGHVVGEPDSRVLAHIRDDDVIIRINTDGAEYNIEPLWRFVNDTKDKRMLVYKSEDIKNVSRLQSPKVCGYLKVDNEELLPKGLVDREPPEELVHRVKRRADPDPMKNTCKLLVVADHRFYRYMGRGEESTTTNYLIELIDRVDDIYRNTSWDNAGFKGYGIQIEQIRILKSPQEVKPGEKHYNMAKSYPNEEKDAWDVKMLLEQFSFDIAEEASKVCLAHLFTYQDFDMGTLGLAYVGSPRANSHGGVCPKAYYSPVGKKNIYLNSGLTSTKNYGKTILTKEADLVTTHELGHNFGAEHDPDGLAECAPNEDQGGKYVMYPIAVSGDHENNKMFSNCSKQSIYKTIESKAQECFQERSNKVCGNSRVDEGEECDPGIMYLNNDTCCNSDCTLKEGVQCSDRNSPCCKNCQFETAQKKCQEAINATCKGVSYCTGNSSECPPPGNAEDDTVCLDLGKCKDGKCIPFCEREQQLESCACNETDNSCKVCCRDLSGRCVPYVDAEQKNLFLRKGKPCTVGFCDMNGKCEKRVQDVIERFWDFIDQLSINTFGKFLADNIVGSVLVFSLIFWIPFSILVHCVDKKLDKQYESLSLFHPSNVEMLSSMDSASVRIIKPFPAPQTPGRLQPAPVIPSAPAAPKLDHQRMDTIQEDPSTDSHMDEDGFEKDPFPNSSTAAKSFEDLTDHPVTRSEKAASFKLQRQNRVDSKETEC
72 kDa type IV collagenase (Homo sapiens), sequence (P08253 110-660 limits assumed): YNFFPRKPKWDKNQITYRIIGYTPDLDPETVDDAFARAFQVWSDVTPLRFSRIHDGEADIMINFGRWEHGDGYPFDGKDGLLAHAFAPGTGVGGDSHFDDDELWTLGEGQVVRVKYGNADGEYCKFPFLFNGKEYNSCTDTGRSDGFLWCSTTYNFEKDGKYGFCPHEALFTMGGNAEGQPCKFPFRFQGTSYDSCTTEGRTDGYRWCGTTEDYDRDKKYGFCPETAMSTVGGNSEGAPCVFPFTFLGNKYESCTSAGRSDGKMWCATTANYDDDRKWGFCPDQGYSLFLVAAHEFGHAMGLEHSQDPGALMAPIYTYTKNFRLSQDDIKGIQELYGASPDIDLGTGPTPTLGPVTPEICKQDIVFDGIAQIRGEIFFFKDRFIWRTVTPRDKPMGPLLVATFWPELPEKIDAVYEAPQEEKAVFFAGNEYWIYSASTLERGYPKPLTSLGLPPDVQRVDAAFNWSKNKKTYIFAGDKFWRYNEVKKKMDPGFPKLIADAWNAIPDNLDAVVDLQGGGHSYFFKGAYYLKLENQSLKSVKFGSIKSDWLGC
Macrophage metalloelastase (Homo sapiens), sequence (P39900 106-470 limits assumed): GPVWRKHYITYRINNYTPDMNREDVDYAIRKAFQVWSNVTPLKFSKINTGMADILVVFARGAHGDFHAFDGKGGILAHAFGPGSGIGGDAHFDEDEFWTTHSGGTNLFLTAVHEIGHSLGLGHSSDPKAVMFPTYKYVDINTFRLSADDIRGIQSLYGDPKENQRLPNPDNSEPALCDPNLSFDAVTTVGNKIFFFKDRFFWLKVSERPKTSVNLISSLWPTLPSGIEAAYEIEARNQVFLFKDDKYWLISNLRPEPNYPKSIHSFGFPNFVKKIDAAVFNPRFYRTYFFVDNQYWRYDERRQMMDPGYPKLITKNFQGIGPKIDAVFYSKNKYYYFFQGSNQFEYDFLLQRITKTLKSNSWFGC

In the case of `O=C(O)c1ccc(CSc2nc3c(c(=O)[nH]2)CCC3)cc1`, at Collagenase 3 [1], the inhibition is 2.2%.
Same read-out and setting: the same measure for `O=c1[nH]c(SCCc2ccccc2)nc2c1CCC2`: 7.7%.
As for `Cc1nc(SCc2ccc(Br)cc2)nc(O)c1C`, the inhibition on Neutrophil collagenase [2] was 20%; on Collagenase 3 [1], 55.8%.
Consider `CCCCSc1nc(O)c2c(n1)CCC2`, for which the inhibition at Collagenase 3 [1] was found to be 17.1%.
On the same count and under the same terms, then `C#CCSc1nc2c(c(=O)[nH]1)CCC2`, with 10.3%.
As to `Cc1ccc(CSc2nc3c(c(=O)[nH]2)CCC3)cc1`, the IC50 against Neutrophil collagenase [3] and on Interstitial collagenase was more than 40 µM throughout. Also, the Ki on Collagenase 3 [4] came out at 0.824 µM.
For the compound `Cc1ccc(CSc2nc(O)c3c(n2)CCC3)cc1`, the inhibition amounted to 0% in test [5]; 19% in [10]; 0% against Neutrophil collagenase [2]; 20% in [12]; 7% in test [17]; 67% on Collagenase 3 [1]. The Activity came out at 100% in test [6]; 101% in test [8]; 38.6% at Collagenase 3 [9]; 77.3% in [11]; 100% in test [13]; 106% in test [14]. Besides, the Activity in test [15] was 97.6%; on Neutrophil collagenase [16] it was 106%. For the same compound, in test [7], the inhibition result was “inactive”.
In the case of `Oc1nc(SCc2ccc(Cl)cc2)nc2ccsc12`, the inhibition on Collagenase 3 [1] is 36.6%.
Turning to `Oc1[nH]c(SCc2ccc(Cl)cc2)nc2nncc1-2`, the inhibition result at Collagenase 3 [1] is “inactive”.
On the same count and under the same terms, then `O=C(CSc1nc2c(c(=O)[nH]1)C(Cc1ccccc1)CC2)c1ccccc1` (stereo not given), with 16%; and `O=S(=O)(Nc1cc(O)nc(SCc2ccc(Cl)cc2)n1)c1ccccc1`, with 31.2%; and `CCCc1cc(O)nc(SCc2ccc(Cl)cc2)n1`, with “inactive”.
Same read-out and setting: then `O=c1[nH]c(SCc2ccc(Cl)cc2)nc2c1C(Cc1ccccc1)CC2` (stereo not given), with 37.7%; and `CS(=O)(=O)c1ccc(CSc2nc3c(c(=O)[nH]2)CCC3)cc1`, with 46.7%; and `O=c1[nH]c(SCc2ccc(Cl)cc2)nc(O)c1Cc1ccccc1`, with “inactive”.
On to `Cc1cccc(CSc2nc(O)c3c(n2)CCCC3)c1`, for which the inhibition result on Collagenase 3 [1] is “inactive”.
Same read-out and setting: the same measure for `CC(=O)Nc1c(O)nc(SCc2ccc(Cl)cc2)nc1O`: “inactive”.
Same read-out and setting: then `O=c1[nH]c(SCc2coc(-c3cccc(Cl)c3)n2)nc2c1CCC2`, with “inactive”.
Consider `Oc1nc(SCc2ccc(Cl)cc2)nc2c1CCC2`, for which the IC50 against Neutrophil collagenase [3] and against Interstitial collagenase was more than 40 µM each time. The inhibition was found to be 0% in test [5]; 25% in test [10]; 17% at Neutrophil collagenase [2]; 22% in [12]; 10% in test [17]; 49.1% at Collagenase 3 [1]. Further, the Activity in test [6] came to 96%; in test [8] it was 105%; on Collagenase 3 [9], 44%; in [11] it was 91.6%; in test [13], 107%; in test [14] it was 92.7%. Besides, the Activity is 83% in test [15] and 81.7% at Neutrophil collagenase [16]. Besides, the inhibition result in test [7] is “inactive”. Besides, the Ki at Collagenase 3 [4] stood at 3.8 µM.
As for `Cc1cc(=O)[nH]c(SCc2ccc(Cl)cc2)n1`, at Collagenase 3 [1], the inhibition was 32.9%.
As to `Cc1ccccc1S(=O)(=O)Nc1cc(=O)[nH]c(SCc2ccc(Cl)cc2)n1`, the inhibition on Collagenase 3 [1] amounted to 30.5%.
Turning to `COC(=O)c1ccc(CSc2nc3c(c(=O)[nH]2)CCC3)cc1`, the IC50 against Neutrophil collagenase [3] and at Interstitial collagenase was more than 40 µM each time. The inhibition in [5] is 0%; in [10], 26%; against Neutrophil collagenase [2], 8%; in test [12], 31%; in [17], 16%; at Collagenase 3 [1], 61%. Besides, the Activity in [6] stood at 100%; in [8], 96.4%; at Collagenase 3 [9], 35.1%; in [11], 80.6%; in [13] it was 104%; in test [14] it was 102%. Further, the figures for the Activity (in test [15]; on Neutrophil collagenase [16]) were 84.7% and 93.8%, respectively. Also, the inhibition entry in [7] is “inactive”. Moreover, the Ki on Collagenase 3 [4] was determined as 1.53 µM.
Turning to `O=c1[nH]c(SCc2ccc(OC(F)(F)F)cc2)nc2c1CCC2`, the inhibition on Collagenase 3 [1] came out at 34.4%.
As for `Cc1cccc(CSc2nc3c(c(=O)[nH]2)CCC3)c1`, the inhibition at Collagenase 3 [1] came out at 45.2%.
For `Cc1oc(-c2cccc(Cl)c2)cc1CSc1nc2c(c(=O)[nH]1)CCC2`, at Collagenase 3 [1], the inhibition result is “inactive”.
With `O=C(CSc1nc2c(c(=O)[nH]1)CCC2)c1ccccc1`, at Collagenase 3 [1], the inhibition result was “inactive”.
On the same count and under the same terms, the same measure for `O=c1[nH]c(SCCCc2ccccc2)nc2c1CCC2`: 7.2%; for `Oc1nc(SCc2ccc(Cl)cc2)nc2ccccc12`: “inactive”; for `Nc1cc(O)nc(SCc2ccc(Cl)cc2)n1`: 37%.
